# Measurements taken from ChEMBL document CHEMBL1150402, “Carbon-11 labeled indolylpropylamine analog as a new potential PET agent for imaging of the serotonin transporter” (Bioorg Med Chem, 2008).
# Experiments:
# [1] = molecular target: Sodium-dependent noradrenaline transporter (Homo sapiens, UniProt P23975); assay: Displacement of [3H]nisoxetine from human NET expressed in HEK293 cells; assay type: cell-based
# Method in brief: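 Stably transfected HEK293 membrane preparation (50-80 ug protein/tube) in 50 mM Tris-HCl pH 7.4, 120 mM NaCl, 5 mM KCl. 0.5 nM radioligand with 6-12 test concentrations, 21 °C for 60 min. Nonspecific: 100 uM protriptyline. GF/B filtration, scintillation counting. Triplicates per experiment; IC50 by nonlinear fitting, converted to Ki.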
# [2] = molecular target: Sodium-dependent dopamine transporter (Homo sapiens, UniProt Q01959); assay: Displacement of [3H]WIN-35428 from human DAT expressed in HEK293 cells; assay type: cell-based
# Sodium-dependent dopamine transporter, sequence (Q01959 whole entry): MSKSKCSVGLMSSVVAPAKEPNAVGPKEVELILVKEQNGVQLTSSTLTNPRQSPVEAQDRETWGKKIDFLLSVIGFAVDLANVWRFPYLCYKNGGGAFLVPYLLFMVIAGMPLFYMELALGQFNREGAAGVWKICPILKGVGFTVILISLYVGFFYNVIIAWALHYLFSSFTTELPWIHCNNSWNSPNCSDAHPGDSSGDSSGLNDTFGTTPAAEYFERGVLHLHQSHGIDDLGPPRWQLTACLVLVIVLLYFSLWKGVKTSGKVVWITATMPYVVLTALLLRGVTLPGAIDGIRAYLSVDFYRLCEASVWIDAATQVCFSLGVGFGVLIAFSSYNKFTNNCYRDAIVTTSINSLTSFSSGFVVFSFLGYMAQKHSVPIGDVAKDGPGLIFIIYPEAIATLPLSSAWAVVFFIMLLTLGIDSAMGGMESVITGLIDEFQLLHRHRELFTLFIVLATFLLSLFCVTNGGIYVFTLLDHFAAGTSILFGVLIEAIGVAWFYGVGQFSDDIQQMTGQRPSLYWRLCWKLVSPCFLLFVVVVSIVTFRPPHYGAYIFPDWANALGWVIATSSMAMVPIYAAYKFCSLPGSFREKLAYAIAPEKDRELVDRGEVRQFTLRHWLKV
# Method in brief: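 Stably transfected HEK293 membrane preparation (50-80 ug protein/tube) in 50 mM Tris-HCl pH 7.4, 100 mM NaCl. 0.5 nM radioligand with 6-12 test concentrations, on ice for 120 min. Nonspecific: 10 uM GBR12909. GF/B filtration, ice-cold Tris washes, scintillation counting. Triplicates per experiment; IC50 by iterative nonlinear fitting, converted to Ki.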
# [3] = molecular target: T1, 5-hydroxytryptamine receptor 1A (Rattus norvegicus, UniProt P19327); assay: Displacement of [3H]8-OH-DPAT from 5HT1A receptor in rat cortical membrane; assay type: cell membranes
# T1 sequence (P19327 whole entry): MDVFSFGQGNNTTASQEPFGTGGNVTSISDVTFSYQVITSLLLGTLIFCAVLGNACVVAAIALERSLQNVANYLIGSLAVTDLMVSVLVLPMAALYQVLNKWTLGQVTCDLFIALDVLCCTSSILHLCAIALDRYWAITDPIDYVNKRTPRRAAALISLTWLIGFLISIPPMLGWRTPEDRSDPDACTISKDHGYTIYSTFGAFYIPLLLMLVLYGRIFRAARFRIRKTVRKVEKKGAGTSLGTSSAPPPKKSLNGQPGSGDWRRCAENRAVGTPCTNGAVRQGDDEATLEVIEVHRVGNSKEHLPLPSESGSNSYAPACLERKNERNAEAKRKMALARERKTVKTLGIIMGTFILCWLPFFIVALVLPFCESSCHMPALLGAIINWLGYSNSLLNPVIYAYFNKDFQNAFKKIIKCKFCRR
# Method in brief: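 Cortex from female SPRD rats (~200 g), homogenized and washed in 50 mM Tris-HCl pH 7.4. Membranes in 50 mM Tris-HCl pH 7.4, 4 mM CaCl2, 0.1% ascorbic acid with 0.3 nM radioligand and 6-12 test concentrations, 21 °C for 60 min. Nonspecific: 10 uM serotonin. GF/B filtration, scintillation counting.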
# [4] = molecular target: T2, Sodium-dependent serotonin transporter (Homo sapiens, UniProt P31645); assay: biochemical; assay type: cell-based, HEK293
# T2 sequence (P31645 whole entry): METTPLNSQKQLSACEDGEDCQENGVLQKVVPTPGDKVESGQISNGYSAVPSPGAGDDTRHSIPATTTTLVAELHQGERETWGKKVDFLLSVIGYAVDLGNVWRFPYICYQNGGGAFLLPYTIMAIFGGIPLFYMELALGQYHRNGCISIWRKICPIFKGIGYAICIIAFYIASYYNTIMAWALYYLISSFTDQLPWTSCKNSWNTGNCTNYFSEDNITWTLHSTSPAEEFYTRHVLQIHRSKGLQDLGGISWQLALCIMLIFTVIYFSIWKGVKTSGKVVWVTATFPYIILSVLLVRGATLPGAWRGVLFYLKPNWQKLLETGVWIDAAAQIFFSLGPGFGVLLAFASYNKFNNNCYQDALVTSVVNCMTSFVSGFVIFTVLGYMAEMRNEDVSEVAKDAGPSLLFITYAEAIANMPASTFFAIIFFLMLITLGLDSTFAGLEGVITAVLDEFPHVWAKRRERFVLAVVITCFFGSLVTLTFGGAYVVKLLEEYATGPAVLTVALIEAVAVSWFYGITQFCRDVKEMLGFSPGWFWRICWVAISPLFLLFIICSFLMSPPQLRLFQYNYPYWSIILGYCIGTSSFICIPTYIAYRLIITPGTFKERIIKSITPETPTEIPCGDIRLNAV
# [5] = molecular target: T2, Sodium-dependent serotonin transporter; assay: biochemical; assay type: cell-based, HEK293; remark: listed apart in the source
# Sodium-dependent noradrenaline transporter, sequence (P23975 whole entry): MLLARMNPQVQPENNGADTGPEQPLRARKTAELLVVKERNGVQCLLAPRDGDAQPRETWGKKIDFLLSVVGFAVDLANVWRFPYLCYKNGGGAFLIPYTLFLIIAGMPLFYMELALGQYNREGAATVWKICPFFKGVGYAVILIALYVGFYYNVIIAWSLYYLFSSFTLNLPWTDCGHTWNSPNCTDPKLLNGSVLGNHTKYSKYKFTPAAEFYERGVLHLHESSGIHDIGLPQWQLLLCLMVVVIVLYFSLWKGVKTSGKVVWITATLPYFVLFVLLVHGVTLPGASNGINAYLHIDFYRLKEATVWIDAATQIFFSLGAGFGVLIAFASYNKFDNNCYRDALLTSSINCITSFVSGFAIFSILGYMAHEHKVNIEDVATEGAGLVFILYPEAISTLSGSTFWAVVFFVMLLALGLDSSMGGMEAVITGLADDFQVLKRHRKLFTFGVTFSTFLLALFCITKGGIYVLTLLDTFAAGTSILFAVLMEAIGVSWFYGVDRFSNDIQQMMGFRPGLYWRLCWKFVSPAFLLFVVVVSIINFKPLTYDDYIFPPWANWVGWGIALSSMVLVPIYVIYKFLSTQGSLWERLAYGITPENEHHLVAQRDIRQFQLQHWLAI
SMILES,Ki [1] [nM],Ki [2] [nM],Ki [3] [nM],Ki [4] [nM],Ki [5] [nM]
[11CH3]Oc1ccc2c(c1)CCN(CCCc1c[nH]c3ccc(Br)cc13)C2,2770,1030,50,11.4,13.3
[11CH3]Oc1cccc2c1CCN(CCCc1c[nH]c3ccc(Br)cc13)C2,6600,3490,1990,1910,2980
[11CH3]Oc1ccc2c(c1)CCN(CCCc1c[nH]c3ccc(F)cc13)C2,1680,2490,54,4.11,25.3
CNC(C)Cc1ccc2c(c1)OCO2 (configuration not stated) [MIDOMAFETAMINE],–,–,–,0.73,2.03
[11CH3]Oc1cccc2c1CCN(CCCc1c[nH]c3ccc(I)cc13)C2,1810,1160,1120,213,2660
[11CH3]Oc1cccc2c1CCN(CCCc1c[nH]c3ccc(F)cc13)C2,2880,1480,164,6.46,44.7
[11CH3]Oc1ccc2c(c1)CCN(CCCc1c[nH]c3ccc(I)cc13)C2,712,3650,685,374,1110
